Test results from article PMC4012894 (Journal of the American Chemical Society, 2014).

Experiments:
PikCD50N/H238A-RhFRED = assay: Total turnover number; format: biochemical; details: PikCD50N/H238A-RhFRED double mutant
In short: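 Double mutant made by adding H238A to the PikCD50N-RhFRED fusion, to probe the H238 H-bond to the anchoring-group carbonyl. TTN is expressed relative to moles of enzyme.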

PikCD50N-RhFRED [1] = molecular target: T1, PikCD50N-RhFRED (Streptomyces venezuelae, UniProt O87605, D50N); assay: PikCD50N-RhFRED analytical-scale enzymatic reactions; format: biochemical; details: for hydroxylation by PikCD50N-RhFRED (result in words): 0.5 mol % enzyme (5 μM enzyme, 1 mM substrate); for preferred site of hydroxylation (regioselectivity in words): PikCD50N-RhFRED
T1 sequence (O87605 1-416 D50N): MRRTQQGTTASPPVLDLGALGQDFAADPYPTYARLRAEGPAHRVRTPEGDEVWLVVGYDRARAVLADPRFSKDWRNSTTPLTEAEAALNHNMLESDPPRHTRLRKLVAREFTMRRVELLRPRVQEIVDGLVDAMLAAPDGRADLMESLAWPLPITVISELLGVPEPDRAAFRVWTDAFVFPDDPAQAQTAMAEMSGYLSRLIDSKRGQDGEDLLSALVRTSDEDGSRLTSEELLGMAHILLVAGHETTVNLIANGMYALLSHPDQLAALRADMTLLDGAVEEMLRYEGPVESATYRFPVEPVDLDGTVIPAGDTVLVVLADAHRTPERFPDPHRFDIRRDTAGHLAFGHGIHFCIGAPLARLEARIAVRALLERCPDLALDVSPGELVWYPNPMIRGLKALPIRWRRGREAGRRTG
T1 sequence (Q8KU27 445-773 partner): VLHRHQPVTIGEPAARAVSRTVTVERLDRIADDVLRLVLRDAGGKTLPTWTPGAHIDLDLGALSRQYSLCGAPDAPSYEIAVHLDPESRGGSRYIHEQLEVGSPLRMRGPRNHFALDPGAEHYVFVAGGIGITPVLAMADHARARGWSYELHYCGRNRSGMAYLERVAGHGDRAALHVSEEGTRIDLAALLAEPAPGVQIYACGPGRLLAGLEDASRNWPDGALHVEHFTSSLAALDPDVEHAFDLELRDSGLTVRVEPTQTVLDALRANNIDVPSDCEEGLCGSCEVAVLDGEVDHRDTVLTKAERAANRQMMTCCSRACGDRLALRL

PikCD50N-RhFRED [2] = molecular target: T1, PikCD50N-RhFRED; assay: Spectroscopic equilibrium substrate binding assay, PikCD50N-RhFRED
PikCD50NH238A = molecular target: T2, PikCD50NH238A (Streptomyces venezuelae, UniProt O87605, D50N/H238A); assay: Spectroscopic equilibrium substrate binding assay, PikCD50NH238A mutant
T2 sequence (O87605 1-416 D50N/H238A): T1 sequence (O87605 1-416 D50N)
T2 sequence (Q8KU27 445-773 partner): T1 sequence (Q8KU27 445-773 partner)

SMILES | TTN D50NH238A (PikCD50N/H238A-RhFRED) | hydroxylation by PikCD50N-RhFRED (result in words) (PikCD50N-RhFRED [1]) | preferred site of hydroxylation (regioselectivity in words) (PikCD50N-RhFRED [1]) | Kd (PikCD50N-RhFRED [2]) [µM] | Kd (PikCD50NH238A) [µM]
CC[C@H]1OC(=O)[C@H](C)[C@@H](OC(=O)c2cccc(CN(C)C)c2)[C@@H](C)C[C@@H](C)C(=O)/C=C/[C@H]1C [16b] | 922 ± 35 | converted to monohydroxylated products | highly regioselective allylic hydroxylation at C-10 | – | –
CC[C@H]1OC(=O)[C@H](C)[C@@H](OC(=O)c2ccc(CN(C)C)cc2)[C@@H](C)C[C@@H](C)C(=O)/C=C/[C@H]1C [16a] | 816 ± 33 | converted to monohydroxylated products | highly regioselective allylic hydroxylation at C-10 | – | –
CC[C@H]1OC(=O)[C@H](C)[C@@H](OC(=O)[C@H]2CCCN2C)[C@@H](C)C[C@@H](C)C(=O)/C=C/[C@H]1C [12a] | 542 ± 30 | – | preferential C-10 hydroxylation | 47 ± 3 | 19 ± 1.3
CC[C@H]1OC(=O)[C@H](C)[C@@H](OC(=O)CCN(C)C)[C@@H](C)C[C@@H](C)C(=O)/C=C/[C@H]1C [8b] | 870 ± 38 | – | – | 81 ± 15 | 161 ± 25
CC[C@H]1OC(=O)[C@H](C)[C@@H](OC(=O)CCCN(C)C)[C@@H](C)C[C@@H](C)C(=O)/C=C/[C@H]1C [compound 10] | 853 ± 38 | – | – | 123 ± 14 | 168 ± 19
CC[C@H]1OC(=O)[C@H](C)[C@@H](OC(=O)[C@@H]2CCCN2C)[C@@H](C)C[C@@H](C)C(=O)/C=C/[C@H]1C [12b] | 538 ± 20 | – | preferential C-10 hydroxylation | 28 ± 5.4 | 21 ± 0.7
CC[C@H]1OC(=O)[C@H](C)[C@@H](OC(=O)c2ccccc2CN(C)C)[C@@H](C)C[C@@H](C)C(=O)/C=C/[C@H]1C [compound 14] | 491 ± 26 | converted to monohydroxylated products | favor C-12 hydroxylation | – | –
